High-throughput results (PubChem BioAssay)
PREPL inh – human PREPL enzyme inhibition; Q4J6C6; recombinant PREPL, fluorescence polarization activity-based probe; inhibition, % at 5.96 µM; 0.68% of 320,000 active; AID 2751; in the data active = inhibition above about 43%;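 also: 0% = enzyme with DMSO and 100% = wells lacking enzyme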
UBC9 SUMO inh – blocks human SUMOylation mediated by UBC9. P63279. HTRF SUMOylation assay, SAE1/SAE2 + UBC9, in vitro. inhibition, % at 35 µM. 0.36% of 290,000 active. AID 2006; in the data active = inhibition above about 50%, passing the limit was not always enough; inconclusive = no clear call, values can overlap the other calls
Target sequence (P63279 whole entry, looked up): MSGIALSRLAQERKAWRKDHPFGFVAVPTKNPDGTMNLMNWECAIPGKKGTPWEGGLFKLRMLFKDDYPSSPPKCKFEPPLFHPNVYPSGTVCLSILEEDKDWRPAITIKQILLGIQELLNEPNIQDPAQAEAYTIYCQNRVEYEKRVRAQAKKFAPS
ALR inh – blocks human ALR sulfhydryl oxidase activity | P55789 | purified ALR, DTT oxidation, H2O2 HRP-luminol luminescence | inhibition, % (concentration not given with the values) | 3.8% of 290,000 active | AID 485317;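 active = mean replicate inhibition above about 79%, with every replicate also reaching it, limit read from the data; inconclusive = only one of the two criteria met; inactive = mean below limit and not every replicate reaching it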
Target sequence (P55789 whole entry, looked up): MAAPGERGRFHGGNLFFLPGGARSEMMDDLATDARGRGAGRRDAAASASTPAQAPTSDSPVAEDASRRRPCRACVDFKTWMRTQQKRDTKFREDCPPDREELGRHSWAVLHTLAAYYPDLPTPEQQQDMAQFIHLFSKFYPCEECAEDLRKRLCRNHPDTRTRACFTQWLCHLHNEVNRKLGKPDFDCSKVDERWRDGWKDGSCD
UBC13 inh – inhibitors of human UBC13 polyubiquitin chain formation; TR-FRET; 0.47% of 330,000 active; P61088; AID 485273; inhibition, % at 20 µM; in the data active = inhibition above about 45%, passing the limit was not always enough; inconclusive = no clear call, values can overlap the other calls
Rin1 Abl inh – inhibitors of human Rin1-Abl protein interaction. TR-FRET Rin1/Abl binding, biochemical. P00519+Q13671. inhibition, % at 7.35 µM. 0.4% of 360,000 active. AID 588664; in the data active = inhibition above about 5%, passing the limit was not always enough
RBBP9 inh – blocks human serine hydrolase RBBP9; inhibition, % at 7.94 µM; O75884; AID 1515; recombinant RBBP9, FP-Rh probe fluorescence polarization; 0.2% of 220,000 active;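 active = inhibition above the campaign mean of all tested compounds plus 3 SD, cut at about 14% in these data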;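 also: plate controls were DMSO wells with RBBP9 for no effect and wells lacking RBBP9 protein for full effect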
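Controls: DMSO-treated enzyme wells and wells lacking RBBP9 | Material: RBBP9 protein | Technique: Fluorescence polarization | Replication: Single well per compound, no replicates | Buffer or medium: Tris-NaCl-Pluronic buffer, pH 8.0 | Timing: 30 min compound preincubation, 45 min probe labeling, 25 °C | Read-out basis: Percent inhibition from mP, scaled between DMSO and no-protein wells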
Casp3 counter – counter-screen for UBC13 inhibitors: human caspase-3 inhibition; shares compounds with UBC13 inh; Recombinant caspase-3, Caspase-Glo 3/7 luminescence, 60 min; inhibition, % at 20 µM; 4% of 1,400 active;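 active = mean inhibition across replicates above about 26%, limit read from the data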;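 also: plate controls were DMSO with caspase-3 for no effect and DMSO wells lacking enzyme for full effect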
Target sequence (P42574 whole entry, looked up): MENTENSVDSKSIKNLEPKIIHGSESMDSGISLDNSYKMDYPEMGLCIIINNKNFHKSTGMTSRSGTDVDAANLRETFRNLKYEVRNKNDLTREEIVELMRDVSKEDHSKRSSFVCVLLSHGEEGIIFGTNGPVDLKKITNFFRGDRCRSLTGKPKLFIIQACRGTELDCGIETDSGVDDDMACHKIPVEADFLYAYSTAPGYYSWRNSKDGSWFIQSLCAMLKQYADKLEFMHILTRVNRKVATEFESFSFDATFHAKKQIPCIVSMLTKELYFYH
UBC13 conf – human UBC13 polyubiquitin inhibition, confirmed; UBC13 polyubiquitination, TR-FRET, biochemical; inhibition, % at 10 µM; shares compounds with UBC13 inh; 68% of 1,400 active; in the data active = inhibition above about 45%; inconclusive = no clear call, values can overlap the other calls
An asterisk follows results filed as active; ? = inconclusive; nt = no result given. This is a sample that favours compounds with a hit; in the whole collection about 4.3% have one here.

SMILES	PREPL inh	UBC9 SUMO inh	ALR inh	UBC13 inh	Rin1 Abl inh	RBBP9 inh	Casp3 counter	UBC13 conf
CNC(=O)COC(=O)/C=C/c1cn(-c2ccccc2)nc1-c1ccc(C)o1	-3	32	-1	55*	-1	-4	0	44
O=C(COc1ccccc1)Nc1ccc2oc(=O)ccc2c1	10	14	1	8	0	nt	nt	nt
CCN(CC)CCCNc1nc2cc(OC)c(OC)cc2c2nc(-c3ccccc3)nn12	17	33	-12	55*	4	-9	-1	45*
C=CCc1ccccc1OCC(O)CN1CCN(CCN2C(=O)c3cccc4cccc(c34)C2=O)CC1 (centres undefined)	10	-22	-20	59*	-8	-11	-4	97*
O=C(Nc1ccc(C(=O)NCCCN2CCCCC2)cc1)C1=CSCCO1	-2	7	-2	2	-1	nt	nt	nt
COc1ccc(CCNC(=O)COC(=O)c2cc(S(=O)(=O)N3CCCC3)ccc2O)cc1	12	nt	nt	4	0	nt	nt	nt
CCN(C(=O)Cc1c(C(=O)O)n(C)c2ccccc12)c1cccc(C)c1	-13	14	-1	-7	0	nt	nt	nt
COCCNc1nc(Nc2ccccc2Cl)c2sccc2n1	nt	nt	nt	nt	-3	nt	nt	nt
O=C(Nc1ccccc1Br)c1ccc(N2CCCC2=O)cc1	3	nt	-5	-1	2	nt	nt	nt
CCCCCCCCNC1=CC(=O)CC(C)(C)C1	-2	0	-3	5	1	-9	nt	nt
COc1ccc(NC(=O)c2nc[nH]c2C(=O)NCc2ccccc2)cc1	1	nt	4	60*	2	nt	8	8
COc1cccc(NC(=O)CSc2nc(=O)n(Cc3ccncc3)c3c2CCCC3)c1	-2	nt	1	-1	0	nt	nt	nt
C#CCOCCOCCOCCNc1nc(N2CCN(C(=O)CCCCCCCCCCNC(=O)[C@H](CCCCN)n3cc(CCCC(=O)O)nn3)CC2)nc(N2CCN(C(=O)CCCCCCCCCCNC(=O)[C@@H]([C@H](C)O)n3cc(C)nn3)CC2)n1	18	nt	-7	54*	5	nt	-1	32
O=C(CCC1CCCCC1)NCCN1C2=NC[C@H](Cc3ccccc3)N2C[C@H]1Cc1ccc(O)cc1	-18	12	-33	65*	2	2	2	60*
CCN1CCN(C(=O)c2cc(-c3ccc(Cl)s3)nc3ccccc23)CC1	nt	6	nt	25	-2	nt	nt	nt
COc1cccc(-c2nn(C)c3sc(C(=O)NCCCN(C)Cc4ccccc4)cc23)c1	-48	13	3	53*	1	nt	-3	59*
CN(C)/C=N/c1nc2nccc(-c3ccccn3)n2n1	2	?	1	6	0	-11	nt	nt
CCCCOc1ccc(CNn2c(C)nc3ccccc3c2=O)cc1	2	11	nt	75*	2	-6	0	82*
CC(C)N(C(=O)[C@H]1C[C@H](CC(=O)NCC23CC4CC(CC(C4)C2)C3)C(=O)N2CCc3c([nH]c4ccc(Cl)cc34)[C@]12C)C(C)C	nt	nt	nt	nt	0	nt	nt	nt
Nc1ccccc1C(=O)Nc1ccc(Cl)cc1Cl	2	13	-3	13	0	-6	nt	nt
CCOC(=O)c1ccc(NC(=O)c2nc[nH]c2C(=O)N[C@@H](C)C(=O)OC(C)(C)C)cc1	-5	-38	-7	58*	6	nt	-4	38
O=C(CCN1C(=O)S/C(=C\c2ccccc2)C1=O)Nc1ccc(S(=O)(=O)Nc2nccs2)cc1	26	-8	29	-14	3	-5	nt	nt
O=C(Nc1ccc(NC(=O)c2ccccc2Cl)nc1)c1ccco1	-11	-1	3	-2	3	nt	nt	nt
COc1ncnc2c1ncn2CCCNCc1ccc(C)o1	nt	nt	nt	nt	2	nt	nt	nt
CN(C)C(=O)c1cc(C(=O)c2ccc(C(F)(F)F)cc2F)c[nH]1	4	3	-2	5	-3	-3	nt	nt
SMILES	PREPL inh	UBC9 SUMO inh	ALR inh	UBC13 inh	Rin1 Abl inh	RBBP9 inh	Casp3 counter	UBC13 conf
CCCCn1c(SCC(=O)Nc2cc(C)[nH]n2)nc2ccsc2c1=O	3	2	2	50*	-2	3	-2	53*
CC1(C(=O)NCc2cccc(C(F)(F)F)c2)CCN1CCc1ccccc1 (centres undefined)	nt	nt	nt	nt	-1	nt	nt	nt
O=C(NCc1n[nH]c(=S)n1-c1ccc(Br)cc1)c1ccc(S(=O)(=O)N2CCCCC2)cc1	-5	-2	39	2	-2	nt	nt	nt
CC(C)N1CCc2c(sc(NC(=O)c3cc(-c4cccs4)nc4ccccc34)c2C(N)=O)C1	6	-4	-8	54*	-6	-11	-4	49*
CCCN(CCC)CCNC(=O)c1cc2c(=O)n(CC)c3ccccc3c2s1	-79	17	nt	73*	-3	3	-3	74*
Cn1c(CO)cnc1SCc1ccc([N+](=O)[O-])cc1	8	29	nt	-9	-1	2	nt	nt
Cc1cccc(/C=C2/Sc3ccc(C(=O)NCCN4CCCC4)cc3NC2=O)c1	18	6	1	60*	1	nt	3	94*
Cc1c(C(=O)NCc2cccnc2)sc2nc(-c3ccc(F)cc3)cn12	-68	5	-4	2	-4	0	nt	nt
C/C(=N\NC(=O)CSCc1ccc([N+](=O)[O-])cc1)c1cccc(Br)c1	-12	-14	-3	47*	-4	-2	-2	34
CN1CCN(C(=O)C2=C[C@H](c3ccc(C(F)(F)F)cc3)C[C@H](OCCCCO)O2)CC1	20	nt	nt	1	3	nt	nt	nt
COc1cccc(C(=O)NC(=S)Nc2ccccc2N2CCCC2)c1	4	19	66	8	6	-9	nt	nt
CN(Cc1ccccc1)C(=O)COC(=O)c1cc(-c2ccc(Cl)s2)nc2ccccc12	-20	18	2	51*	4	-13	-2	?
O=C(CSc1nc2ccsc2c(=O)n1Cc1ccc(C(=O)O)cc1)NCc1ccco1	-6	9	-1	61*	-2	4	1	60*
O=C(NCC1CCN(Cc2cccc(Cl)c2)CC1)C1CCCN(c2ncnc3c2nc2n3CCCCC2)C1 (centres undefined)	26	9	-1	93*	-4	nt	-3	107*
CC[C@H](C)[C@@H](C(=O)NCCCCCCCCCCC(=O)N1CCNCC1)n1cc(CCCCN=C(N)N)nn1	9	nt	-33	49*	6	nt	2	24
COc1ccc(C2CC(=O)c3cnc(N4CCc5ccccc54)nc3C2)cc1OC (centres undefined)	5	44	-19	60*	nt	-3	2	?
O=c1c(-c2nn[nH]n2)coc2ccc(Cl)cc12	6	2	1	-16	-3	0	nt	nt
